From ChEMBL document CHEMBL3351423, “2-Phenylaminonaphthoquinones and related compounds: synthesis, trypanocidal and cytotoxic activities” (Bioorg Med Chem, 2014)

Columns and labels:
[1] = tested on: Vero; test: Cytotoxicity against african green monkey Vero cells by MTT assay; format: cell-based; details: Chlorocebus sabaeus
Summary of the method: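 Vero cells in RPMI 1640 without phenol red, with compound added from DMSO (final below 0.25% v/v). Read by MTT (5 mg/mL) plus 0.22 mg/mL phenazine methosulfate for 4 h at 37 °C, formazan dissolved in 10% SDS/0.01 M HCl overnight, OD at 570 nm. IC50 from four-parameter nonlinear fit; at least three experiments, triplicate cultures.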

[2] = tested on: Trypanosoma cruzi; test: Trypanocidal activity against epimastigote stage of Trypanosoma cruzi assessed as cell viability after 24 hrs by MTT assay
[3] = Antiproliferative activity against human PC3 cells after 72 hrs; format: functional, cell-based; details: PC-3, 72 h
Summary of the method: (§1)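 Cells grown in DMEM with 10% FCS, penicillin/streptomycin and 1 mM glutamine. Seeded at 3 × 10³ cells/well and allowed to attach for 24 h at 37 °C in 5% CO₂. Exposed continuously for 72 h to four serial dilutions (12.5 to 100 µM), in triplicate; final DMSO 0.1%, DMSO-only controls. Read by sulforhodamine B after TCA fixation, with doxorubicin as reference.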

[4] = tested on: MCF7; test: Antiproliferative activity against human MCF7 cells after 72 hrs; format: functional, cell-based; details: MCF7, 72 h; summary of the method: as §1
[5] = tested on: MDA-MB-231; test: Antiproliferative activity against human MDA-MB-231 cells after 72 hrs; format: functional, cell-based; details: MDA-MB-231, 72 h; summary of the method: as §1
[6] = Antiproliferative activity against human dermal fibroblast cells after 72 hrs; format: cell-based; summary of the method: as §1
[7] = tested on: MCF7; test: Selectivity index, ratio of IC50 for human dermal fibroblast cells to IC50 for human MCF7 cells; format: functional
Summary of the method: (§2)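 Selectivity index calculated as IC50 in non-tumoral dermal human fibroblasts divided by IC50 in the cancer line. Both IC50s come from a 72 h sulforhodamine B growth assay with four dilutions (12.5–100 µM) in triplicate.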

[8] = tested on: Fibroblast; test: Selectivity index, ratio of IC50 for human dermal fibroblast cells to IC50 for human PC3 cells; format: functional; summary of the method: as §2
[9] = tested on: Trypanosoma cruzi; test: Trypanocidal activity against trypomastigote form of Trypanosoma cruzi infected in african green monkey Vero cells assessed as cell viability after 5 to 7 days by MTT assay; format: functional
[10] = Selectivity index, ratio of CC50 for african green monkey Vero cells to IC50 for epimastigote stage of Trypanosoma cruzi; format: functional
Summary of the method: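 Selectivity index taken as Vero IC50 divided by epimastigote IC50. Both values are from MTT viability assays, with Vero cells read at 37 °C and epimastigotes at 28 °C.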

[11] = tested on: Fibroblast; test: Selectivity index, ratio of IC50 for human dermal fibroblast cells to IC50 for human MDA-MB-231 cells; format: functional; summary of the method: as §2

| Structure (SMILES) | IC50 [1] [µM] | IC50 [2] [µM] | IC50 [3] [µM] | IC50 [4] [µM] | IC50 [5] [µM] | IC50 [6] [µM] | Selectivity Index [7] | Selectivity Index [8] | inhibition (INH) [9] [%] | Selectivity Index [10] | Selectivity Index [11] |
| --- | --- | --- | --- | --- | --- | --- | --- | --- | --- | --- | --- |
| O=C1C=C(Nc2ccc(O)cc2)C(=O)c2ccccc21 | > 25 | > 25 | – | – | – | – | – | – | – | – | – |
| COc1ccc(NC2=CC(=O)c3ccccc3C2=O)cc1 | > 25 | > 25 | 35.4 | > 100 | > 100 | 65.4 | – | – | – | – | – |
| COc1ccc(OC)c(NC2=CC(=O)c3ccccc3C2=O)c1 | > 50 | 23.3 | 1.03 | 0.21 | 87.5 | > 100 | >480 | >97 | – | – | – |
| COc1ccc(OC)c(NC2=C(Cl)C(=O)c3ccccc3C2=O)c1 | > 100 | > 100 | – | – | – | – | – | – | – | – | – |
| O=C1C=C(Nc2ccc3ccccc3c2)C(=O)c2ccccc21 | 6.97 | 9.02 | – | – | – | – | – | – | 86.02 | 0.77 | – |
| O=C1C(O)=C(c2ccccc2[N+](=O)[O-])C(=O)c2ccccc21 | > 100 | > 100 | – | – | – | – | – | – | – | – | – |
| COc1ccccc1NC1=CC(=O)c2ccccc2C1=O | > 25 | 3.49 | > 100 | > 100 | > 100 | > 100 | – | – | 18.78 | – | – |
| COc1cccc(NC2=CC(=O)c3ccccc3C2=O)c1 | > 25 | > 25 | > 100 | > 100 | > 100 | > 100 | – | – | – | – | – |
| COc1ccc(NC2=CC(=O)c3ccccc3C2=O)cc1OC | > 25 | 25 | 10.4 | 22.2 | 10.2 | > 100 | – | – | – | – | – |
| COc1ccc(NC2=CC(=O)c3ccccc3C2=O)c(OC)c1 | > 25 | > 25 | 60 | > 100 | > 100 | > 100 | – | – | – | – | – |
| CCCCCCOc1ccc(NC2=CC(=O)c3ccccc3C2=O)cc1 | 27 | 1.72 | 27.9 | > 100 | > 100 | > 100 | – | – | 69.63 | 16 | – |
| Cc1ccc(NC2=CC(=O)c3ccccc3C2=O)c(C)c1 | > 25 | > 25 | – | – | – | – | – | – | – | – | – |
| CCCCCCOc1ccc(NC2=C(Cl)C(=O)c3ccccc3C2=O)cc1 | 196 | 6.04 | > 100 | > 100 | > 100 | > 100 | – | – | 46.3 | 32 | – |
| O=C1C=C(Nc2cccc3ccccc23)C(=O)c2ccccc21 | > 25 | 15.9 | – | – | – | – | – | – | 59.67 | – | – |
| COc1cccc2c3c([nH]c12)C(=O)c1ccccc1C3=O | 21.7 | 20.9 | > 100 | > 100 | > 100 | > 100 | – | – | 12.21 | 0.95 | – |
| COc1ccc2c3c([nH]c2c1)C(=O)c1ccccc1C3=O | > 25 | > 25 | – | – | – | – | – | – | – | – | – |

| Structure (SMILES) | IC50 [1] [µM] | IC50 [2] [µM] | IC50 [3] [µM] | IC50 [4] [µM] | IC50 [5] [µM] | IC50 [6] [µM] | Selectivity Index [7] | Selectivity Index [8] | inhibition (INH) [9] [%] | Selectivity Index [10] | Selectivity Index [11] |
| --- | --- | --- | --- | --- | --- | --- | --- | --- | --- | --- | --- |
| COc1ccc2[nH]c3c(c2c1)C(=O)c1ccccc1C3=O | > 50 | > 50 | > 100 | > 100 | > 100 | > 100 | – | – | – | – | – |
| COc1ccc(OC)c2c3c([nH]c12)C(=O)c1ccccc1C3=O | > 100 | > 100 | – | – | – | – | – | – | – | – | – |
| CCCCCCOc1ccc2[nH]c3c(c2c1)C(=O)c1ccccc1C3=O | > 100 | > 100 | – | – | – | – | – | – | – | – | – |
| COc1cc2c(cc1OC)C(=O)c1c([nH]c3cc(OC)c(OC)cc13)C2=O | > 100 | > 100 | – | – | – | – | – | – | – | – | – |
| COc1ccc2c(c1)c1c(n2C)C(=O)c2ccccc2C1=O | > 25 | > 25 | > 100 | > 100 | > 100 | > 100 | – | – | – | – | – |
| COc1cc2c3c(n(C)c2cc1OC)C(=O)c1ccccc1C3=O | > 100 | > 100 | > 100 | > 100 | > 100 | > 100 | – | – | – | – | – |
| COc1ccc(OC)c(NC2=CC(=O)c3ncccc3C2=O)c1 | 15.4 | 2.45 | 0.53 | 0.12 | 8.8 | 22.5 | 188 | 42 | 32.62 | 6.3 | – |
| O=C1C(Cl)=C(Nc2cccnc2)C(=O)c2ccccc21 | > 100 | > 100 | – | – | – | – | – | – | – | – | – |
| Cc1cnc2c(c1)C(=O)C=C(Nc1ccccc1)C2=O | 16.2 | 5.79 | – | – | – | – | – | – | 58.2 | 2.7 | – |
| COc1ccc(OC)c(NC2=CC(=O)C3=C(OC(C)(C)C3)C2=O)c1 | 15.5 | 12.3 | – | – | – | – | – | – | 7.5 | 1.3 | – |
| Cn1ncc2c1C(=O)C1=C(CC(C)(C)O1)C2=O | 13.4 | 2.53 | – | – | – | – | – | – | 38.57 | 5.3 | – |
| COc1cc2c(cc1OC)C(=O)C(c1cc(OC)c(OC)cc1[N+](=O)[O-])=C(O)C2=O | > 100 | > 100 | – | – | – | – | – | – | – | – | – |
| O=C1C=C(Nc2ccccc2)C(=O)c2ccccc21 | > 10 | > 25 | – | – | – | – | – | – | – | – | – |
| O=C1c2ccccc2C(=O)c2c1[nH]c1ccccc21 [BENZOCARBAZOLEDIONE] | > 10 | > 10 | – | – | – | – | – | – | – | – | – |
| COc1cccc2c1C(=O)c1c(O)c3c(c(O)c1C2=O)C[C@@](O)(C(=O)CO)C[C@@H]3O[C@H]1C[C@H](N)[C@H](O)[C@H](C)O1 [DOXORUBICIN] | – | – | 0.54 | 0.32 | 0.31 | 7.86 | 25 | 15 | – | – | 25 |
| CC1CS(=O)(=O)CCN1/N=C/c1ccc([N+](=O)[O-])o1 (stereo not given) [NIFURTIMOX] | 411 | 21.1 | – | – | – | – | – | – | 42.62 | 20 | – |
